# Screening results deposited in PubChem by several laboratories.
# Dynein transport – inhibitors of GR-EGFP nuclear translocation, primary screen, dynein cargo transport inhibitor project, imaging, high-content, 3617.4 mouse cells; z-score, hits read low; test concentration mostly 20 µM; stimulated with dexamethasone, 1 µM; active compounds read low; AID 1381, 2008; 220,000 tested, 0.47% active;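 active = plate z-score of nuclear minus cytoplasmic receptor signal below a set negative limit, without overly bright fluorescence or cell loss, cut at about -3.5 in these data, passing the limit was not always enough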;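 note: z-score of nuclear minus cytoplasmic ring GR-EGFP intensity difference per well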
#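 Also added – dexamethasone, 1.0 µM final · Buffer or medium – tet-free, stripped-serum medium · Schedule – induction 48 h, compound 1 h, agonist 30 min · Detection – formaldehyde fixation, Hoechst nuclear stain, 10x automated fluorescence imaging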
# bCat nuc transl – modulators of beta-catenin nuclear translocation, primary screen, imaging, HeLa cells, immunofluorescence, high-content; 190,000 tested, 0.3% active; nuclear translocation activity, % at 5 µM;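 active = nuclear translocation activity above 50% at 5 µM, with a well cell count of 50 or more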;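 note: per-cell ratio of nuclear to cytoplasmic median beta-catenin stain intensity; plate controls were DMSO negative control for no effect and GSK-3 inhibitor IX positive control for full effect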
#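 Read-out: Nuclear/cytoplasmic beta-catenin signal ratio, % activation | Assay system: Human HeLa cell line | Times: 24 h compound exposure at 37°C, 5% CO2 | Signal: Fluorescence imaging of beta-catenin antibody stain plus DAPI | Dosing: 5 µM primary, 0.02–20 µM confirmation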
# Autophagy HCS – autophagy modulators in MEF cells, primary screen, imaging, high-content, MEF GFP-LC3; MEF GFP-LC3 puncta imaging; test concentration mostly 10 µM; calls only at 10 µM (by protocol); 190,000 tested, 0.98% active;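 active = percentage of spot-positive cells more than 3 SD above its plate mean, without a fluorescence outlier flag or 80% toxicity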;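 note: spot-positive cell cutoff set from DMSO-treated cells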
# CHOP inh – inhibitors of CHOP promoter induction, primary screen, cell-based, unfolded protein response, luciferase reporter; inhibition, % at 10 µM; 220,000 tested, 3.8% active; CHO-K1 CHOP-promoter luciferase, tunicamycin-induced, 15-18 h;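 active = compounds that reduced the stress-induced luciferase reporter signal by more than about 70% of percent inhibition, limit read from the data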;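 note: 0% = tunicamycin plus vehicle and 100% = wells without tunicamycin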
# Lmaj promast – Leishmania major promastigote growth inhibition, primary screen; Leishmania major promastigotes, resazurin fluorescence viability; inhibition, % at 10 µM; 200,000 tested, 9% active; in the data active = inhibition above about 50%;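 note: promastigotes grown with compound for 44 hours at 28 °C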
# MT stabilizer – microtubule stabilizers in HeLa cells, primary screen, imaging, high-content imaging; HeLa tubulin immunostaining HCS, 24 h; share of cells brighter than vehicle mean+2SD; % tubulin-high responders, % at 10 µM; 200,000 tested, 0.83% active; AID 2205, 2009;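 active = plate Z-score above 3 for both tubulin-high and condensed-nucleus cell shares, with cell loss under 80%, at 10 µM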;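 note: anti alpha tubulin signal scored within the nucleus-defined area of each cell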
# * hit, by the source's call; i = inactive; . = no result shown; + = active, no number. The list is not random: actives were taken first. Their share in the collection is about 12%.
SMILES,Dynein transport,bCat nuc transl,Autophagy HCS,CHOP inh,Lmaj promast,MT stabilizer
COC(=O)C(Cc1ccccc1)NC(=O)c1cc(S(=O)(=O)N(C)C)ccc1Cl (stereo unspecified),-0.61,-3,i,8,0,6
O=c1oc2cc(Oc3ccc(C(F)(F)F)cc3[N+](=O)[O-])ccc2c2c1CCCC2,0.42,-3,i,36,4,4
CN(C)c1ccc(NC(=O)Nc2cccc3ccccc23)cc1,-1.3,-4,i,86*,-6,1
Nc1cc2c(cc1C(=O)c1cccc(Br)c1)OCCO2,-0.33,0,i,10,-1,16*
Cn1c(NCC(O)CO)nc2c1c(=O)n(Cc1ccc(Cl)c(Cl)c1)c(=O)n2C (stereo unspecified),-0.33,-1,i,19,73*,3
C=CCn1c(SCC(=O)Nc2ccc(-c3nc4ccc(C)cc4s3)cc2)nnc1-c1ccncc1,1.9,2,i,-12,50*,7
C=CCNc1nc(N(c2ccccc2)c2ccccc2)nc(-n2ccnc2)n1,-0.16,-2,i,52,55*,3
COc1ccccc1N(C)S(=O)(=O)c1ccc(C(=O)NCC(C)C)cc1,-0.57,0,i,35,93*,2
CCOc1nnnc2c1sc1nc(N3CCOCC3)c3c(c12)CC(C)(C)OC3,-0.78,.,i,.,1,2
CC(Cl)C(=O)Nc1ccccc1C#N (stereo unspecified),1,-1,i,7,3,3
O=C(N/N=C/c1ccncc1)c1cccc(NC(=O)c2ccccc2Cl)c1,0.79,-2,i,31,62*,2
O=P(COCCCCCOCP(=O)(c1ccccc1)c1ccccc1)(c1ccccc1)c1ccccc1,2.3,-1,i,3,40,4
Cc1ccc(NCCC(=O)c2cccs2)cc1Cl,-0.34,-1,i,80*,1,2
COC(=O)c1cccc(Nc2cc(C)nc(-c3ccccc3O)n2)c1,-0.29,-1,i,33,67*,5
CC1CCN(CC(=O)Nc2ccc(S(=O)(=O)NC3CC3)cc2)CC1,-0.067,-1,.,8,.,.
Clc1ccc(NNc2ccnc3cc(Cl)ccc23)cc1,-0.54,4,i,13,5,3
CC(=O)Oc1ccc(Cl)cc1/C=C/c1ccc2ccccc2n1,-1.8,0,i,17,55*,5
Nc1nc(Nc2ccccc2)nc(N2CCOCC2)c1[N+](=O)[O-],0.0033,1,i,-5,-6,4
O=S(=O)(c1ccc(NC(=S)NN=C(Cc2ccccc2)Cc2ccccc2)cc1)N1CCOCC1,-0.89,2,i,-9,92*,2
CCOC(=O)c1ccc(-c2ccc(C3Nc4ccccc4C(=O)N3O)o2)cc1 (stereo unspecified),0.2,5,i,52,98*,2
Cc1cc(/C=C2\NC(=S)NC2=O)c(C)n1-c1cccnc1,0.76,-4,.,-8,.,.
Cc1ccc(N(C(=O)Cc2c[nH]c3ccccc23)C(C(=O)NC2CCCCC2)c2ccco2)cc1 (stereo unspecified),-0.5,-5,i,88*,24,4
O=C(O)c1ccc(N/N=C/c2ccnc3ccccc23)cc1,0.42,1,.,9,.,.
NCCOc1ccccc1Cc1ccccc1,0.8,.,i,14,99*,2
Cc1ccc(-c2nc(CN(C)Cc3cccc4cnccc34)c(C)o2)s1,-0.86,-1,i,16,11,5
SMILES,Dynein transport,bCat nuc transl,Autophagy HCS,CHOP inh,Lmaj promast,MT stabilizer
O=C(Nc1cccc(S(=O)(=O)N2CCCCC2)c1)c1ccc([N+](=O)[O-])o1,-1.8,-3,i,-151,100*,3
Cc1ccccc1/C=C/c1cc[n+](C)cc1,-0.93,3,i,-10,-1,3
CC12CNCC(C)(CN(C(c3ccccc3)c3ccccc3)C1)C2,0.22,5,i,28,100*,3
Cc1ccc(Cn2c(=N)n(CC(=O)c3ccc([N+](=O)[O-])cc3)c3ccccc32)cc1,0.41,3,i,9,74*,38
O=C(CN1C(=O)/C(=C\C=C\c2ccccc2)SC1=S)Nc1ccc(F)cc1,0.0091,0,i,89*,6,2
O=C(Cn1c(O)c(/C=C2\C=Nc3ccccc32)sc1=O)Nc1ccc2c(c1)OCO2,-0.067,0,+,5,-3,2
O=C(CN(c1cccc(Cl)c1)S(=O)(=O)c1ccc(Cl)cc1)N1CCc2ccccc2C1,-0.46,-1,i,9,36,3
O=C1c2ccccc2C(=O)N1CCc1nc2ccccc2c(=O)n1CCCn1ccnc1,-0.19,0,i,39,-6,2
CCOC(=O)CSc1nnc(CNC(=O)c2cccs2)n1-c1cc(C)ccc1C,0.93,3,i,-2,-2,2
O=c1cc(-c2ccc(Cl)cc2)oc(=O)[nH]1,0.14,0,.,7,.,.
Cc1ccc(C)c2[nH]c(=O)c(CN(CCN3CCOCC3)Cc3nnnn3CC3CCCO3)cc12 (stereo unspecified),2.8,-4,i,-17,6,4
O=C(CN1C(=O)CSc2ccccc21)N/N=C/c1ccco1,-1,-1,.,16,.,.
Cn1c(CSCc2ccccc2)n[nH]c1=S,-0.57,0,i,31,39,2
CCOc1ncccc1C(=O)OCc1ccc(Cl)cc1,-0.25,0,i,31,-8,3
CCCCCC(=O)NNC1CC(=O)N(c2cccc(OCC)c2)C1=O (stereo unspecified),0.72,0,.,1,.,.
Cc1cccc(C)c1NC(=O)CSC(=O)c1sc2ccccc2c1Cl,-1.4,2,.,24,.,.
CCCSc1nc2c(cnn2-c2ccc(C)cc2)c(=O)[nH]1,-0.009,-1,.,62,-2,7
CCN1c2ccccc2N(C)C1(C)c1ccccc1 (stereo unspecified),-3.3,0,i,32,99*,3
O=C(CCCO)CCCCCCCCC[C@H]1N[C@H](CO)[C@@H](O)[C@@H]1O,-0.18,.,i,-4,-6,3
Cc1ccc2nc(Cl)c3cc(C(=O)NCCCN4CCCC4)sc3c2c1,0.54,-2,i,-5,101*,5
CC(=O)Nc1ccc(CN2CCCC(CO)(Cc3cccc(Cl)c3)C2)cc1 (stereo unspecified),-0.08,2,.,25,.,.
COc1cccc2cc(C(=O)OCC(=O)NCc3ccc4c(c3)OCO4)c(=O)oc12,-0.8,0,.,14,.,.
O=C1CC(/C=C/c2ccc(Cl)cc2)=Nc2ccccc2N1,-2.1,3,i,-74,81*,27
